According to ChEMBL document CHEMBL1944531, “In silico assay for assessing phospholipidosis potential of small druglike molecules: training, validation, and refinement using several data sets” (J Med Chem, 2012):

Assay: Induction of phospholipidosis in bovine corneal fibroblasts assessed as lamellar inclusion bodies after 72 hrs by light microscopy
Design: species or system Bos taurus, Cornea
Conditions: cattle, corneal fibroblast

| Compound | Activity |
| --- | --- |
| CC(C)NCC(O)COc1cccc2ccccc12 (centres undefined) [PROPRANOLOL] | Toxic |
| CN1CCN([C@@H]2CCN(C(=O)c3cc(C(F)(F)F)cc(C(F)(F)F)c3)C[C@@H]2c2ccccc2)CC1 | Toxic |
| CCC1(c2ccccc2)C(=O)NC(=O)NC1=O [PHENOBARBITAL] | Non-toxic |
| Cc1cc(C#Cc2cn(-c3ccc(F)cc3)c(C)n2)ccn1 | Non-toxic |
| O=C(CCCN1CCC(O)(c2ccc(Cl)cc2)CC1)c1ccc(F)cc1 [HALOPERIDOL] | Toxic |
| CCN(CC)CCOc1ccc2c(c1)C(=O)c1cc(OCCN(CC)CC)ccc1-2 [TILORONE] | Toxic |
| CC(OCC1CC1)c1ccc2c(n1)N1[C@@H](CNC[C@H]1C)C2 (some centres undefined) | Toxic |
| CN1CCN(C(c2ccccc2)c2ccccc2)CC1 [CYCLIZINE] | Toxic |
| CC(C)COc1ccc(S(C)(=O)=O)cc1C(=O)N1Cc2cnc(C(F)(F)F)cc2C1 | Non-toxic |
| CCCCc1oc2ccccc2c1C(=O)c1cc(I)c(OCCN(CC)CC)c(I)c1 [AMIODARONE] | Toxic |
| NCC[C@H](O)C(=O)N[C@@H]1C[C@H](N)[C@@H](O[C@H]2O[C@H](CN)[C@@H](O)[C@H](O)[C@H]2O)[C@H](O)[C@H]1O[C@H]1O[C@H](CO)[C@@H](O)[C@H](N)[C@H]1O [AMIKACIN] | Non-toxic |
| COc1cc(-c2nc(N)c(CN)c(-c3ccc(Cl)cc3Cl)n2)cc(OC)c1OC | Toxic |
| GENTAMICIN | Non-toxic |
| CC(C)(CCn1cnc(-c2cccnc2)c1)NCC(=O)N1CCC[C@H]1C#N.CS(=O)(=O)O | Non-toxic |
| CC[C@H]1OC(=O)[C@H](C)[C@@H](O[C@H]2C[C@@](C)(OC)[C@@H](O)[C@H](C)O2)[C@H](C)[C@@H](O[C@@H]2O[C@H](C)C[C@H](N(C)C)[C@H]2O)[C@](C)(O)C[C@@H](C)C(=O)[C@H](C)[C@@H](O)[C@]1(C)O [ERYTHROMYCIN] | Non-toxic |
| CN(CC[C@H]1CC[C@H](CN2CCCCC2)CC1)C(=O)Oc1ccc(C(F)(F)F)cc1 | Toxic |
| CN(C)CCCC1(c2ccc(F)cc2)OCc2cc(C#N)ccc21 (centres undefined) [CITALOPRAM] | Toxic |
| CN1CCN(C(c2ccccc2)c2ccc(Cl)cc2)CC1 (centres undefined) [CHLORCYCLIZINE] | Toxic |
| CN(C(=O)C(C)(C)c1cc(C(F)(F)F)cc(C(F)(F)F)c1)c1cnc(NCCO)cc1-c1ccccc1Cl | Non-toxic |
| CN1CCN(C2=Nc3cc(Cl)ccc3Nc3ccccc32)CC1 [CLOZAPINE] | Toxic |
| C[C@H](C(N)=O)N1CCc2cc(OCc3cccc(F)c3)ccc2C1 | Toxic |
| C1CCC(C(CC2CCCCN2)C2CCCCC2)CC1 (centres undefined) [PERHEXILINE] | Toxic |
| CC/C(=C(\c1ccccc1)c1ccc(OCCN(C)C)cc1)c1ccccc1 [TAMOXIFEN] | Toxic |
| C[C@@H]1CNC[C@H]2Cc3ccc(Cl)nc3N21 | Non-toxic |
| CN(C)CCCN1c2ccccc2CCc2ccccc21 [IMIPRAMINE] | Toxic |
| CCCC(CCC)C(=O)O [VALPROIC ACID] | Non-toxic |
| CN(C)CCCN1c2ccccc2Sc2ccccc21 [PROMAZINE] | Toxic |
| CN(C)CCCn1c2c(c3ccccc31)CCCCCC2 [IPRINDOLE] | Toxic |

| Compound | Activity |
| --- | --- |
| CCN(CCO)CCCCOc1ccc2c(-c3ccc(Br)cc3)nsc2c1 | Toxic |
| COc1cc(F)c(C(OC)C(=O)NCc2ccc(C(=N)N)cc2)c(F)c1.Cl (centres undefined) | Non-toxic |
| CC(C)CC(N(C)C)C1(c2ccc(Cl)cc2)CCC1.Cl (centres undefined) | Toxic |
| CS(=O)(=O)O.C[C@H](NCc1ccc(OCc2cccc(F)c2)cc1)C(N)=O [SAFINAMIDE MESYLATE] | Toxic |
| O=C(N[C@H](CO)[C@H](O)c1ccc([N+](=O)[O-])cc1)C(Cl)Cl [CHLORAMPHENICOL] | Non-toxic |
| CN(C)CCCN1c2ccccc2Sc2ccc(Cl)cc21 [CHLORPROMAZINE] | Toxic |
| CCN(CC)CCCC(C)Nc1c2ccc(Cl)cc2nc2ccc(OC)cc12 (centres undefined) [QUINACRINE] | Toxic |
| CCCC[C@@H]1CC(=O)[C@]2(O)O[C@@H]3[C@@H](NC)[C@@H](O)[C@@H](NC)[C@H](O)[C@H]3O[C@@H]2O1 [TROSPECTOMYCIN] | Non-toxic |
| CNCCCC12CCC(c3ccccc31)c1ccccc12 [MAPROTILINE] | Toxic |
| NCc1c(N)nc(-c2ccccc2)nc1-c1ccc(Cl)cc1Cl | Toxic |
| COc1ccc(C2CCOCC2)c2sc(NC(=O)N(C)C3CCN(C)CC3)nc12 | Toxic |
| CN(C)CCCN1c2ccccc2CCc2ccc(Cl)cc21 [CLOMIPRAMINE] | Toxic |
| CS(=O)(=O)O.Cc1cc(-c2cnccn2)nn1CCC(C)(C)NCC(=O)N1CCC[C@H]1C#N | Non-toxic |
| CCO[C@@H](C)c1ccc2c(n1)N1[C@@H](CNC[C@H]1C)C2.Cl | Non-toxic |
| CN1C(=O)CN=C(c2ccccc2)c2cc(Cl)ccc21 [DIAZEPAM] | Non-toxic |
| Cc1c(Cl)ccc2c1N1[C@H](CNC[C@H]1C)C2 | Toxic |
| CC(C)(N)Cc1ccc(Cl)cc1 [CHLORPHENTERMINE] | Toxic |
| CC(=O)Nc1ccc(N2CCN(CCCN(C)C)CC2)cc1 [PIPERAMIDE] | Toxic |
| CCN(CC)CCCC(C)Nc1ccnc2cc(Cl)ccc12 (centres undefined) [CHLOROQUINE] | Toxic |
| Cc1cc(-c2cc(-c3ccccc3C)c(C(=O)NCc3cc(C(F)(F)F)cc(C(F)(F)F)c3)cn2)ccn1 | Non-toxic |
| OCCOCCN1CCN(C(c2ccccc2)c2ccc(Cl)cc2)CC1 (centres undefined) [HYDROXYZINE] | Toxic |
| Cc1cccc(CN2CCN(C(c3ccccc3)c3ccc(Cl)cc3)CC2)c1 (centres undefined) [MECLIZINE] | Toxic |
| [H]/N=C(/N)N[C@H]1[C@H](O)[C@@H](O)[C@H](O[C@@H]2O[C@@H](C)[C@](O)(C=O)[C@H]2O[C@@H]2O[C@@H](CO)[C@H](O)[C@@H](O)[C@@H]2NC)[C@@H](N/C(N)=N\[H])[C@@H]1O [STREPTOMYCIN] | Non-toxic |
| COc1cc2c(cc1OC)[C@@H]1C[C@H](N)[C@@H](N3C[C@@H](C)CC3=O)CN1CC2 | Non-toxic |
| COc1ccc(S(=O)(=O)N(c2ccc(F)cc2)C2CCN([C@@H]3COCC[C@@]3(O)c3ccccc3)CC2)cc1 | Non-toxic |
| O=C(c1cc(C(F)(F)F)cc(C(F)(F)F)c1)N1CC[C@@H](N2CCOCC2)[C@@H](c2ccc(Cl)cc2)C1 | Toxic |
| Cc1ccc2c(n1)N1[C@@H](CNC[C@H]1C)C2 | Non-toxic |

Assay: Induction of phospholipidosis in bovine corneal fibroblasts assessed as lamellar inclusion bodies at 2.5 to 20 uM after 72 hrs by light microscopy
Design: species or system Bos taurus, Cornea
Conditions: cattle, corneal fibroblast
In short: (§1)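 Primary bovine corneal fibroblasts from collagenase-treated explants, passage 2–8, grown in DMEM/10% FCS/L-glutamine/antibiotics at 37 °C, 5% CO2. Confluent cells exposed 72 h to compound at 2.5, 5.0, 7.5, 10.0, 12.5, 15.0 or 20 μM (DMSO 1% where used). Controls: medium, 1% DMSO, imipramine 10 μM, in duplicate. Cells were fixed in 1% glutaraldehyde, stained overnight with 1% tannic acid, and black intracytoplasmic inclusions scored qualitatively by light microscopy.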

| Compound | Activity |
| --- | --- |
| C[C@@H]1CNC[C@H]2Cc3ccc(Cl)nc3N21 | Toxic |

Assay: Induction of phospholipidosis in bovine corneal fibroblasts assessed as lamellar inclusion bodies at 20 uM after 72 hrs by light microscopy
Design: species or system Bos taurus, Cornea
Conditions: cattle, corneal fibroblast
In short: as §1

| Compound | Activity |
| --- | --- |
| CCO[C@@H](C)c1ccc2c(n1)N1[C@@H](CNC[C@H]1C)C2.Cl | Toxic |
| Cc1c(Cl)ccc2c1N1[C@H](CNC[C@H]1C)C2 | Toxic |

Assay: Induction of phospholipidosis in bovine corneal fibroblasts assessed as lamellar inclusion bodies at 7.5 uM after 72 hrs by light microscopy
Design: species or system Bos taurus, Cornea
Conditions: cattle, corneal fibroblast
In short: as §1

| Compound | Activity |
| --- | --- |
| CC(OCC1CC1)c1ccc2c(n1)N1[C@@H](CNC[C@H]1C)C2 (some centres undefined) | Toxic |
